The record followed here is ChEMBL document CHEMBL1136006, “New PET imaging agent for the serotonin transporter: [(18)F]ACF (2-[(2-amino-4-chloro-5-fluorophenyl)thio]-N,N-dimethyl-benzenmethanamine)” (J Med Chem, 2002).

Activity calls are given as the source filed them. No cut-off for these calls is given here.

The target of test [1] is T1, Sodium-dependent serotonin transporter (Rattus norvegicus, UniProt P31652). As to the kind of experiment: In vitro binding affinity in LLC-PK1 cells by SERT binding assay by using [125I]IDAM as a radioligand. The class given is cell-based. The method, boiled down:
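LLC-PK1 membrane homogenates overexpressing SERT. Incubated with 0.4 nM [125I]IDAM and 8–10 competitor concentrations (10^-10 to 10^-5 M) in 50 mM Tris-HCl pH 7.4, 120 mM NaCl, 0.1% BSA for 1 h at room temperature. Nonspecific binding defined with 1 μM IDAM. Filter-bound activity gamma-counted, nonlinear regression. Mean ± SEM, three determinations in duplicate.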

For test [2], the target named is Sodium-dependent dopamine transporter (Rattus norvegicus) (UniProt P23977). As to the kind of experiment: Selectivity for Dopamine transporter; No inhibition.
Sequence of Sodium-dependent dopamine transporter (Rattus norvegicus) (P23977 whole entry): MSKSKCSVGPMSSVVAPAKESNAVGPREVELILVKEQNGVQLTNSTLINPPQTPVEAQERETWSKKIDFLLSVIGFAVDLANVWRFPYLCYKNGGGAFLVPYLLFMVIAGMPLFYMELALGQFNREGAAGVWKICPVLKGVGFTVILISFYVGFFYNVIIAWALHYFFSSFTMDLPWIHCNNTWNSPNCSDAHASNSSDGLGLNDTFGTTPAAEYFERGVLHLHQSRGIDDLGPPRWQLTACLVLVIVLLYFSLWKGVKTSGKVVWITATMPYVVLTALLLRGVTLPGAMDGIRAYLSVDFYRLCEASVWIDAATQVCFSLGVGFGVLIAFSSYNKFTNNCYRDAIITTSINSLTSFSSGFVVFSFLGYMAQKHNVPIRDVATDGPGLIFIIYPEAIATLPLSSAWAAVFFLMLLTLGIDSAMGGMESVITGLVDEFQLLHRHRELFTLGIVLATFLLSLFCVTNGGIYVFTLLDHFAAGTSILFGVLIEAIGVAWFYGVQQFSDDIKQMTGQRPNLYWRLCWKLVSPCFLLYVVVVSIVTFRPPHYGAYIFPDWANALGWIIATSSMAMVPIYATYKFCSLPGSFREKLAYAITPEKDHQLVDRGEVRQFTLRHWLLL
Test [3] addresses T1, Sodium-dependent serotonin transporter. Nature of the test: Inhibition of 5-HT reuptake (SERT) in rat brain synaptosomes. The class given is subcellular.
In test [4] the target is T2, Sodium-dependent noradrenaline transporter (Homo sapiens, UniProt P23975). Nature of the test: Selectivity for norepinephrine transporter.
T2 sequence (P23975 whole entry, looked up): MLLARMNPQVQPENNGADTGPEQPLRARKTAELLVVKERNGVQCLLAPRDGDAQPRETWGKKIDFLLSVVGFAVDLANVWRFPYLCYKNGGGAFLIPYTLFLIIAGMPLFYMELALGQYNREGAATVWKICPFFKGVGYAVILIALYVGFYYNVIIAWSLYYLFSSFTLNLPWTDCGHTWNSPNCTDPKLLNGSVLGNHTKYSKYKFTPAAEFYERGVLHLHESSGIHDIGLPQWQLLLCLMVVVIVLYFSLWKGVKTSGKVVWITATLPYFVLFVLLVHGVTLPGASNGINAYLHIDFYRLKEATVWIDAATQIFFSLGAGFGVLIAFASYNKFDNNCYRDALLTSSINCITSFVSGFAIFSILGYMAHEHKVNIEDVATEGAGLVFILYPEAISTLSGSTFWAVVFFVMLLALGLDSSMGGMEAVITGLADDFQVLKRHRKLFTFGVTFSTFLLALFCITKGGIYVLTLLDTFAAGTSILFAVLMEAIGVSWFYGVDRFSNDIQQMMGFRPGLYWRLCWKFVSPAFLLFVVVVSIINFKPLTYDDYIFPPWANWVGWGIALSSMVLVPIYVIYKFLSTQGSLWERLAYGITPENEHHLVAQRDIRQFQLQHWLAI
In test [5] the target is Sodium-dependent dopamine transporter (Rattus norvegicus, UniProt P23977). As to the kind of experiment: In vitro binding affinity in LLC-PK1 cells by Dopamine transporter binding assay by using [125I]IPT as a radioligand. The class given is cell-based. The essentials:
(§1)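 LLC-PK1 cell membrane homogenates overexpressing DAT or NET. Incubated with 0.4 nM [125I]IPT and 8–10 competitor concentrations (10^-10 to 10^-5 M) in 50 mM Tris-HCl pH 7.4, 120 mM NaCl, 0.1% BSA for 1 h at room temperature. Nonspecific binding defined with 10 μM CFT. Filtered, gamma-counted, nonlinear regression. Mean ± SEM of three determinations in duplicate.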

Test [6] addresses T2, Sodium-dependent noradrenaline transporter. As to the kind of experiment: In vitro binding affinity in LLC-PK1 cells by Norepinephrine transporter binding assay by using [125I]-IPT as a radioligand. The class given is cell-based. The essentials: as §1

T1 sequence (P31652 whole entry): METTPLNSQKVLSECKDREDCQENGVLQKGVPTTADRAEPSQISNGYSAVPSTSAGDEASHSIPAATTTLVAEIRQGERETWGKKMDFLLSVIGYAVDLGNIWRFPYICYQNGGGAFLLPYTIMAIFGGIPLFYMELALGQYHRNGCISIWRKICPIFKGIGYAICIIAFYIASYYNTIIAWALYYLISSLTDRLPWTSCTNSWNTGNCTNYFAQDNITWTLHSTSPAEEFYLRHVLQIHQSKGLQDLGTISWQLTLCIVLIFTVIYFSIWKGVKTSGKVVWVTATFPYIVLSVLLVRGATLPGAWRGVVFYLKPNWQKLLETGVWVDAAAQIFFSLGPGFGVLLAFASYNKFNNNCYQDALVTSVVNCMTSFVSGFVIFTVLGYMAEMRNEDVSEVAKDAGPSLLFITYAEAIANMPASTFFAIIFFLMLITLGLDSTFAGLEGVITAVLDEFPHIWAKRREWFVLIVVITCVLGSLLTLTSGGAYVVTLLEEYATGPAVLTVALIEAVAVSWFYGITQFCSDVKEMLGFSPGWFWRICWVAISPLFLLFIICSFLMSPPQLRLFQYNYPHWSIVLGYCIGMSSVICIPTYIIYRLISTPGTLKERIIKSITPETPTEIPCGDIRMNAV
Sequence of Sodium-dependent dopamine transporter (P23977 whole entry): as the sequence (P23977 whole entry) above

In the case of `COc1ccc(Sc2ccccc2CN(C)C)c(N)c1`, the Ki in test [1] turned out to be 1.1 nM.

With `CN(C)Cc1ccccc1Sc1ccc(Cl)cc1CO`, in test [2], the NI entry is “inactive”. In addition, the Ki in test [3] came to 2.1 nM; in test [4], 55 nM.

On to `CN(C)C(=O)c1ccccc1Sc1cc(N)c(Cl)cc1[N+](=O)[O-]`, for which the Ki worked out at 3050 nM in test [5], 15000 nM in test [6] and 2.39 nM in test [1].

As for `CN(C)Cc1ccccc1Sc1cc(F)c(Cl)cc1[N+](=O)[O-]`, the Ki was determined as 31900 nM in test [5], 2810 nM in test [6] and 4.16 nM in test [1].

On to `CN(C)Cc1ccccc1Sc1ccc(I)cc1N`, for which the Ki in test [5] and in test [6] was 699 nM each time.

Take `CN(C)Cc1ccccc1Sc1ccc(CF)cc1N`: the Ki in test [1] turned out to be 1.1 nM.

In the case of `Cc1ccc(Sc2ccccc2CN(C)C)c(N)c1`, the Ki in test [1] amounted to 1.1 nM.
